From paper PMC10286277 (ACS Omega, 2023)

Key:
pUC19 DNA = experiment: Hydrolytic DNA cleavage, gel electrophoresis without external agent or light; assay type: biochemical; details: 400 μM, control experiments
Procedure, shortened: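 pUC19 DNA (200 ng) in 50 mM Tris–HCl, pH 8, was incubated with test compound (0–400 μM) in 10 μL for 2 h at 37 °C, with no added agent and no light. Controls used Cu(OAc)₂·H₂O, free ligand or imidazole, each at 400 μM. Samples were run on 1% agarose in TAE (pH 8.4) for 1.5 h at 60 V, stained with 0.5 μg/mL ethidium bromide and imaged under UV for conversion to nicked circular form.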

cervical cancer HeLa = experiment: MTT cell viability assay; assay type: cell-based, human; details: 24 h
Procedure, shortened: (§1)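 Cells were seeded at 2×10^4 per well, held overnight at 37 °C in humidified CO₂ and treated with test compound at […] for 24 h. MTT (0.5 mg/mL) was added for 4 h in the dark and then removed. Formazan was dissolved in DMSO and absorbance read at 570 nm.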

breast cancer MDA-MB-231 = experiment: MTT cell viability assay; assay type: cell-based, human; details: MDA-MB-231, 24 h
Procedure, shortened: as §1

Row | Molecule | DNA cleavage by starting materials alone (pUC19 DNA) | IC50 (cervical cancer HeLa) | sensitivity of cells in MTT cell viability assay (in words) (breast cancer MDA-MB-231)
1 | 2-(2-Hydroxyphenyl)benzothiazoline | No cleavage was detected | – | –
2 | CC(=O)[O-].CC(=O)[O-].O.[Cu+2] [Cu(OAc)2·H2O, copper(II) acetate monohydrate] | No cleavage was detected | – | –
3 | N.N.[Cl][Pt][Cl] [cisplatin, reference compound] | – | 30.9 ± 0.45 µM | resistant
4 | c1c[nH]cn1 [imidazole] | No cleavage was detected | – | –
